Reference: ChEMBL document CHEMBL2010765, “Structure-activity relationship (SAR) development and discovery of potent indole-based inhibitors of the hepatitis C virus (HCV) NS5B polymerase” (J Med Chem, 2012)
pEC50, pIC50: −log10 of the molar value.

Assays:
Hepatitis C virus [1] = experiment: Inhibition of HCV subtype 1b NS5B Cdelta21 RNA dependent RNA polymerase expressed in Escherichia coli JM109 assessed as inhibition of [alpha32P]CTP incorporation after 1 hr by scintillation assay; parameters: species or system Hepatitis C virus subtype 1b; details: JM 109, 1 h
Hepatitis C virus [2] = experiment: Antiviral activity against HCV infected in human hepatoma cells; format: functional, organism-based, Hepacivirus hominis
[3] = AUC (0 to 24 hrs) in rat at 10 mg/kg, po; format: ADME, organism-based; parameters: time < 24 hr, dose 10 mg/kg, route oral; details: plasma
[4] = Permeability from apical to basal side of human Caco2 cells; format: ADME, cell-based; details: Caco-2, read-out: permeability
[5] = Drug uptake in rat liver at 10 mg/kg, po after 6 hrs; format: ADME, organism-based; parameters: dose 10 mg/kg, route oral; details: read-out: Drug uptake
Method in brief: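 Rats dosed orally at 10 mg/kg; liver tissue concentration measured 6 h after dosing, reported in ng/g.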

[6] = AUC (0 to 24 hrs) in dog at 2 mg/kg, po; format: ADME, organism-based, Canis lupus familiaris; parameters: time < 24 hr, dose 2 mg/kg, route oral; details: plasma
[7] = Clearance in human hepatocytes assessed per million cells; format: ADME, cell-based, Hepatocyte; details: read-out: CLH
Cytochrome P450 2D6 [8] = biological target: T1, Cytochrome P450 2D6 (Homo sapiens, UniProt P10635); experiment: Inhibition of CYP2D6 co-incubated with substrate; format: ADME
Cytochrome P450 3A4 [9] = biological target: T2, Cytochrome P450 3A4 (Homo sapiens, UniProt P08684); experiment: Inhibition of CYP3A4 co-incubated with substrate; format: ADME
Cytochrome P450 2C9 [10] = biological target: T3, Cytochrome P450 2C9 (Homo sapiens, UniProt P11712); experiment: Inhibition of CYP2C9 co-incubated with substrate; format: ADME
Cytochrome P450 2C19 [11] = biological target: T4, Cytochrome P450 2C19 (Homo sapiens, UniProt P33261); experiment: Inhibition of CYP2C19 co-incubated with substrate; format: ADME
Cytochrome P450 2D6 [12] = biological target: T1, Cytochrome P450 2D6; experiment: Inhibition of CYP2D6 preincubated prior to substrate addition; format: ADME
Cytochrome P450 3A4 [13] = biological target: T2, Cytochrome P450 3A4; experiment: Inhibition of CYP3A4 preincubated prior to substrate addition; format: ADME
Cytochrome P450 2C9 [14] = biological target: T3, Cytochrome P450 2C9; experiment: Inhibition of CYP2C9 preincubated prior to substrate addition; format: ADME
Cytochrome P450 2C19 [15] = biological target: T4, Cytochrome P450 2C19; experiment: Inhibition of CYP2C19 preincubated prior to substrate addition; format: ADME
[16] = biological target: Voltage-gated inwardly rectifying potassium channel KCNH2 (Homo sapiens, UniProt Q12809); experiment: Inhibition of human ERG at 10 uM by efflux assay
Sequence of Voltage-gated inwardly rectifying potassium channel KCNH2 (Q12809 whole entry): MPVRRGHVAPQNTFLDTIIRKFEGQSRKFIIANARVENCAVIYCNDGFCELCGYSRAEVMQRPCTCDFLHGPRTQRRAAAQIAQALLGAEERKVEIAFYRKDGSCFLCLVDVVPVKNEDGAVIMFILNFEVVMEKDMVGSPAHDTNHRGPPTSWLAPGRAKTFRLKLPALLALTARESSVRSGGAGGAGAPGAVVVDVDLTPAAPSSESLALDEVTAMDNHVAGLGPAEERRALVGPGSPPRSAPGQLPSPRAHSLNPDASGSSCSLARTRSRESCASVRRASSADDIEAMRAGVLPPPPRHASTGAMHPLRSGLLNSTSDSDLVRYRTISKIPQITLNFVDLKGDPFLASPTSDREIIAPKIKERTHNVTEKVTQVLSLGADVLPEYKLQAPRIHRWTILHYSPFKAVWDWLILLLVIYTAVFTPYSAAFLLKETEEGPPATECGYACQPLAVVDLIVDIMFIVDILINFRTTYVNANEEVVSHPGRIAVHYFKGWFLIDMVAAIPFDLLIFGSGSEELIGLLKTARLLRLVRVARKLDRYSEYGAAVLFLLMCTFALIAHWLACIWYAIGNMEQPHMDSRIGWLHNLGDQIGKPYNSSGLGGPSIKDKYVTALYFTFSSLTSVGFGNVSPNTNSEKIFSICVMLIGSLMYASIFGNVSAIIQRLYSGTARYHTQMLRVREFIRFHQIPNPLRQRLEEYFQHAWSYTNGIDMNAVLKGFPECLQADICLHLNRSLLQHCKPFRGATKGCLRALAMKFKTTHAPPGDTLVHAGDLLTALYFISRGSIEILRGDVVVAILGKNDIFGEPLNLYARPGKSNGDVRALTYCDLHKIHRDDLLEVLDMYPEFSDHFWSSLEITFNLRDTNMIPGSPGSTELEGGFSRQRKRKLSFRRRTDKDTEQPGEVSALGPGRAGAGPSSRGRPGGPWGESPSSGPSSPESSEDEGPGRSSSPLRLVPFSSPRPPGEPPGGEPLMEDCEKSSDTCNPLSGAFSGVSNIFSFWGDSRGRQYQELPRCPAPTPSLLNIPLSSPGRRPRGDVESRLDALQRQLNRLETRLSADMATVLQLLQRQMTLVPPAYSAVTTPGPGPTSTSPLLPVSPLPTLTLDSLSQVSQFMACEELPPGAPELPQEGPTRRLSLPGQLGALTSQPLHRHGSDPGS

T4 sequence (P33261 whole entry): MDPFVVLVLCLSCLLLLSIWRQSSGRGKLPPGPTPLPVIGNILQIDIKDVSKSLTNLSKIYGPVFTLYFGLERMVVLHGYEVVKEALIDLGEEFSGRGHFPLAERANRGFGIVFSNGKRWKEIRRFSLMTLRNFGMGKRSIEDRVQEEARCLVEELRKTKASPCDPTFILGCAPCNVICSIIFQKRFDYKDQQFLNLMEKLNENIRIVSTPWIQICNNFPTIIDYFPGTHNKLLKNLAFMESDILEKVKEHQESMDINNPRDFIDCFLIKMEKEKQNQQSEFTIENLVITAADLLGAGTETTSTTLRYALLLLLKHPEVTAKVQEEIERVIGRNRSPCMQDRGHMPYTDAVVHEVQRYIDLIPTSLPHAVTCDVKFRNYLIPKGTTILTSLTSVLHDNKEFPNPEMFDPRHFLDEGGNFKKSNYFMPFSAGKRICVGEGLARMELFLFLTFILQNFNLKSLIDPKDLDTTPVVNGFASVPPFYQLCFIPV
T3 sequence (P11712 whole entry): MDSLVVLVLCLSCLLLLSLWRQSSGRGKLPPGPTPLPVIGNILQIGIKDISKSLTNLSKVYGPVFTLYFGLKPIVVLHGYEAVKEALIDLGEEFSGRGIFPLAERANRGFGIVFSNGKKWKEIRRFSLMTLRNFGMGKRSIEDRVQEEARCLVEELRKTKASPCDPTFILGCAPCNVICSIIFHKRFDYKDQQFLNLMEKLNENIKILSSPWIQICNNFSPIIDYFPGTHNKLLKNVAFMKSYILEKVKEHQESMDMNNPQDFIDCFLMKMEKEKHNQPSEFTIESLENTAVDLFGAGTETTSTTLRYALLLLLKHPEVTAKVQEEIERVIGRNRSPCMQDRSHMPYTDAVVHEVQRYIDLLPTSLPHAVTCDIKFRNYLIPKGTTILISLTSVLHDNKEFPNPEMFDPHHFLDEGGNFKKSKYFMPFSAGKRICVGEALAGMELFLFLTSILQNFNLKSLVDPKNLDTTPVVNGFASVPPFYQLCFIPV
T2 sequence (P08684 whole entry): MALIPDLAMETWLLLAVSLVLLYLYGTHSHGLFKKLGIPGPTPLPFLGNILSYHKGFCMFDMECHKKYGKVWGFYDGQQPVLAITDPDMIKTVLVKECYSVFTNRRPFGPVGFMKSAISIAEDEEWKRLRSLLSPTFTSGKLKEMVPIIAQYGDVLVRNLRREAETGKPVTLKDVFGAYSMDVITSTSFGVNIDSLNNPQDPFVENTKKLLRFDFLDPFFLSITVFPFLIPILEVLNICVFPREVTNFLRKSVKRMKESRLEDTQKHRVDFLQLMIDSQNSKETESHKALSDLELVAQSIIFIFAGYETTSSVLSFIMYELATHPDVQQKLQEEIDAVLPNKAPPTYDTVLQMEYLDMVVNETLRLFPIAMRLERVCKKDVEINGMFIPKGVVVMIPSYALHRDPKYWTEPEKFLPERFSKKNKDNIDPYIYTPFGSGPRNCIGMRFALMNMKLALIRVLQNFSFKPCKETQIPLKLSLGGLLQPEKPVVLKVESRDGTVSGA
T1 sequence (P10635 whole entry): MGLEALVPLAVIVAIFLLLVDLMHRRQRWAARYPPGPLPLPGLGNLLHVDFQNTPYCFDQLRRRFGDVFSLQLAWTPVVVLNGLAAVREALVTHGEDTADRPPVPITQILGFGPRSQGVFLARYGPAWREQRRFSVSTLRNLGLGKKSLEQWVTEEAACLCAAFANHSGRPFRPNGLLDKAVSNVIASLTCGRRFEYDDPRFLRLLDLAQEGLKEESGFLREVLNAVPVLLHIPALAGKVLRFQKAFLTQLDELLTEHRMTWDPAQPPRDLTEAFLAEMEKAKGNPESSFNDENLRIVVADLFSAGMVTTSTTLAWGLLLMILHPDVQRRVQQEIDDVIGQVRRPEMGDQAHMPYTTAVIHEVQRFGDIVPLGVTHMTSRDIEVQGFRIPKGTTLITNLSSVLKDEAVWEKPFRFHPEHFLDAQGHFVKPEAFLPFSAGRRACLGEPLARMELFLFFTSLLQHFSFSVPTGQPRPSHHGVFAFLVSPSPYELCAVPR

SMILES	pIC50 (Hepatitis C virus [1])	pEC50 (Hepatitis C virus [2])	AUC(0-t) at 24 h [3] [µM·h]	other results
Nc1cc(Cn2c(C(=O)O)c(-c3ccc[nH]c3=O)c3cc(Cl)ccc32)ccn1	7.28	–	–	–
O=C(O)c1c(-c2ccc[nH]c2=O)c2cc(C(F)(F)F)ccc2n1Cc1ccc(F)cc1F	7.60	7.00	–	–
Nc1cc(Cn2c(C(=O)O)c(-c3ccc[nH]c3=O)c3cc(C(F)(F)F)ccc32)ccn1	7.77	7.00	< 0.1	–
O=C(O)c1c(-c2ccccc2F)c2cc(Cl)ccc2n1Cc1ccccc1	–	< 4.00	–	–
CCOc1ccc2c(c1)c(-c1ccc[nH]c1=O)c(C(=O)O)n2Cc1cc(F)ccc1F	7.10	7.00	–	–
O=C(O)c1c(-c2ccc[nH]c2=O)c2cc(Br)ccc2n1Cc1cc(F)ccc1F	8.52	7.00	–	–
CCc1ccc2c(c1)c(-c1ccc[nH]c1=O)c(C(=O)O)n2Cc1cc(F)ccc1F	8.40	7.00	–	–
Nc1cc(Cn2c(C(=O)O)c(-c3ccc[nH]c3=O)c3c(Cl)c(Cl)ccc32)ccn1	6.12	7.00	–	–
Nc1cc(Cn2c(C(=O)O)c(-c3ccc[nH]c3=O)c3c(Br)cccc32)ccn1	5.40	7.00	–	–
Nc1cc(Cn2c(C(=O)O)c(-c3ccc[nH]c3=O)c3cc(Cl)c(Cl)cc32)ccn1	7.33	7.00	–	–
Nc1cc(Cn2c(C(=O)O)c(-c3ccc[nH]c3=O)c3cc(Br)ccc32)ccn1	7.33	7.00	–	–
Nc1cc(Cn2c(C(=O)O)c(-c3ccc[nH]c3=O)c3cc(-c4cccc(=O)[nH]4)ccc32)ccn1	5.15	7.00	–	–
Nc1cc(Cn2c(C(=O)O)c(-c3ccc[nH]c3=O)c3cc(C4CC4)ccc32)ccn1	7.19	7.00	–	–
CS(=O)(=O)c1ccc2c(c1)c(-c1ccc[nH]c1=O)c(C(=O)O)n2Cc1ccnc(N)c1	5.85	7.00	–	–
CC(=O)c1ccc2c(c1)c(-c1ccc[nH]c1=O)c(C(=O)O)n2Cc1ccnc(N)c1	6.48	7.00	–	–
C#Cc1ccc2c(c1)c(-c1ccc[nH]c1=O)c(C(=O)O)n2Cc1ccnc(N)c1	7.32	7.00	–	–
Nc1cc(Cn2c(C(=O)O)c(-c3ccc[nH]c3=O)c3cc(O)ccc32)ccn1	< 4.70	7.00	–	–
Nc1cc(Cn2c(C(=O)O)c(-c3ccc[nH]c3=O)c3cc(OC(F)(F)F)ccc32)ccn1	7.80	7.00	–	–
COc1ccc(Cn2c(C(=O)O)c(-c3ccc[nH]c3=O)c3cc(C(F)(F)F)ccc32)cc1	7.60	7.00	–	–
O=C(O)c1c(-c2ccc[nH]c2=O)c2cc(C(F)(F)F)ccc2n1Cc1ccc(OC(F)F)cc1	7.17	7.00	–	–
Cc1ccccc1Cn1c(C(=O)O)c(-c2ccc[nH]c2=O)c2cc(C(F)(F)F)ccc21	8.05	7.00	–	–
O=C(O)c1c(-c2ccc[nH]c2=O)c2cc(C(F)(F)F)ccc2n1Cc1ccccc1F	8.05	7.00	–	–
Cc1ccc(Cn2c(C(=O)O)c(-c3ccc[nH]c3=O)c3cc(C(F)(F)F)ccc32)c(C)c1	7.80	7.00	–	–
Cc1cccc(Cn2c(C(=O)O)c(-c3ccc[nH]c3=O)c3cc(C(F)(F)F)ccc32)c1F	8.30	7.00	–	–
O=C(O)c1c(-c2ccc[nH]c2=O)c2cc(C(F)(F)F)ccc2n1Cc1cc(F)ccc1F	8.40	7.00	–	–

SMILES	pIC50 (Hepatitis C virus [1])	pEC50 (Hepatitis C virus [2])	AUC(0-t) at 24 h [3] [µM·h]	other results
NC(=O)c1ccc(F)c(Cn2c(C(=O)O)c(-c3ccc[nH]c3=O)c3cc(C(F)(F)F)ccc32)c1	8.15	7.00	–	–
O=C(O)c1c(-c2ccc[nH]c2=O)c2cc(OC(F)(F)F)ccc2n1Cc1cc(F)ccc1F	7.62	7.00	–	–
COc1ccc2c(c1)c(-c1ccc[nH]c1=O)c(C(=O)O)n2Cc1cc(F)ccc1F	7.82	7.00	–	–
CC/C=C/c1ccc2c(c1)c(-c1ccc[nH]c1=O)c(C(=O)O)n2Cc1cc(F)ccc1F	6.82	7.00	–	–
Cc1ccc2c(c1)c(-c1ccc[nH]c1=O)c(C(=O)O)n2Cc1cc(F)ccc1F	8.10	5.96	–	–
O=C(O)c1c(-c2ccc[nH]c2=O)c2cc(CC(F)(F)F)ccc2n1Cc1cc(F)ccc1F	8.10	7.00	–	–
CC(C)(C)c1ccc2c(c1)c(-c1ccc[nH]c1=O)c(C(=O)O)n2Cc1cc(F)ccc1F	8.10	7.00	–	–
CC1(c2ccc3c(c2)c(-c2ccc[nH]c2=O)c(C(=O)O)n3Cc2cc(F)ccc2F)CC1	8.05	7.00	–	–
Cc1ccc2c(c1)c(-c1ccc[nH]c1=O)c(C(=O)NS(C)(=O)=O)n2Cc1cc(F)ccc1F	8.15	6.31	22	–
CCS(=O)(=O)NC(=O)c1c(-c2ccc[nH]c2=O)c2cc(C)ccc2n1Cc1cc(F)ccc1F	8.00	6.70	11	–
Cc1ccc2c(c1)c(-c1ccc[nH]c1=O)c(C(=O)NS(=O)(=O)C(C)C)n2Cc1cc(F)ccc1F	8.15	7.05	6.8	–
Cc1ccc2c(c1)c(-c1ccc[nH]c1=O)c(C(=O)NS(=O)(=O)C1CC1)n2Cc1cc(F)ccc1F	8.22	7.05	9.1	–
CCc1ccc2c(c1)c(-c1ccc[nH]c1=O)c(C(=O)NS(C)(=O)=O)n2Cc1cc(F)ccc1F	8.22	6.82	72	–
CCc1ccc2c(c1)c(-c1ccc[nH]c1=O)c(C(=O)NS(=O)(=O)CC)n2Cc1cc(F)ccc1F	8.22	7.10	4.6	–
CCc1ccc2c(c1)c(-c1ccc[nH]c1=O)c(C(=O)NS(=O)(=O)C(C)C)n2Cc1cc(F)ccc1F	8.30	7.00	0.8	–
CCc1ccc2c(c1)c(-c1ccc[nH]c1=O)c(C(=O)NS(=O)(=O)C1CC1)n2Cc1cc(F)ccc1F	8.52	7.22	12	–
O=C(NS(=O)(=O)C1CC1)c1c(-c2ccc[nH]c2=O)c2cc(C(F)(F)F)ccc2n1Cc1cc(F)ccc1F	8.52	7.30	4.8	–
CC(C)(C)c1ccc2c(c1)c(-c1ccc[nH]c1=O)c(C(=O)NS(=O)(=O)C1CC1)n2Cc1cc(F)ccc1F	8.22	7.30	8	–
CC1(c2ccc3c(c2)c(-c2ccc[nH]c2=O)c(C(=O)NS(=O)(=O)C2CC2)n3Cc2cc(F)ccc2F)CC1	8.22	6.22	11	–
O=C(NS(=O)(=O)C1CC1)c1c(-c2ccc[nH]c2=O)c2cc(CC(F)(F)F)ccc2n1Cc1cc(F)ccc1F	8.15	6.64	0.67	–
Cc1cc2c(-c3ccc[nH]c3=O)c(C(=O)NS(=O)(=O)C3CC3)n(Cc3cc(F)ccc3F)c2cc1F	8.10	7.70	14	Papp A→B [4]: 3.5 ×10⁻⁶ cm/s; concentration at 6 h [5]: 5850 ng/g; AUC(0-t) at 24 h [6]: 8 µM·h; hepatocyte CLint [7]: < 1 µL/min/1e6 cells; pIC50 (Cytochrome P450 2D6 [8]): < 4.70; pIC50 (Cytochrome P450 3A4 [9]): < 4.70; pIC50 (Cytochrome P450 2C9 [10]): < 4.70; pIC50 (Cytochrome P450 2C19 [11]): < 4.70; pIC50 (Cytochrome P450 2D6 [12]): < 4.70; pIC50 (Cytochrome P450 3A4 [13]): < 4.70; pIC50 (Cytochrome P450 2C9 [14]): < 4.70; pIC50 (Cytochrome P450 2C19 [15]): < 4.70; inhibition (INH) [16]: Not Active
Cc1cc2c(-c3ccc[nH]c3=O)c(C(=O)NS(=O)(=O)C3CC3)n(Cc3cc(F)ccc3F)c2cc1Cl	8.30	6.82	–	–
Cc1cc2c(-c3ccc[nH]c3=O)c(C(=O)NS(=O)(=O)C3CC3)n(Cc3cc(F)ccc3F)c2cc1C(F)(F)F	8.15	6.55	0.69	–
O=C(NS(=O)(=O)C1CC1)c1c(-c2ccc[nH]c2=O)c2cc(C(F)(F)F)c(F)cc2n1Cc1cc(F)ccc1F	8.15	6.55	–	–
CCc1cc2c(-c3ccc[nH]c3=O)c(C(=O)NS(=O)(=O)C3CC3)n(Cc3cc(F)ccc3F)c2cc1F	8.30	7.22	6.4	–
